Bioassay records (PubChem BioAssay)
H9c2 TAG inh – inhibitors of triacylglycerol accumulation. H9c2 cells, Nile Red lipid (TAG) fluorescence; cells loaded with 200 µM oleic acid. inhibition, % at 12.5 µM. 230,000 tested, 0.66% active. AID 651582;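 active = pattern-corrected inhibition of lipid staining of at least 50% with the nuclear-stain viability signal not falling by more than 50%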;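 also: 0% = DMSO wells and 100% = triacsin C control wells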
B2AR ag – human beta-2 adrenergic receptor agonism by FAP; AID 504454; 340,000 tested, 0.43% active; P07550; response, % (test concentration not listed); Am2.2-beta2AR cells, FAP receptor internalization, flow cytometry;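 active = response above a set limit, near 3 SD of response in nonfluorescent compounds, cut at about 42% in these data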
Arr AP2 block – human beta-arrestin and AP2 interaction inhibition. inhibition, % at 10 µM. 340,000 tested, 0.31% active. FITC-arrestin peptide / GST-AP2 beads, flow cytometry; AP2 beta2 appendage carries R879A mutation;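 active = inhibition above a set limit, near 3 SD of compounds lacking own fluorescence, cut at about 54% in these data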;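 also: plate controls were DMSO wells for no effect and 5 µM unlabelled arrestin peptide for full effect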
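System: GST-AP2 R879A glutathione beads. Medium: PBS with 0.05% Tween 20 and 0.1% BSA. Also added: FITC-arrestin peptide, 50 nM. Incubation: 12 min plus 1 h, RT. Measured by: high-throughput flow cytometry of beads, ex 488, em 535 nm. Evaluation: percent drop in bead-associated FITC signal.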
NTR1 agonist – activates human neurotensin receptor 1 | P30989 | NTR1-U2OS beta-arrestin-GFP spot imaging, agonist mode | activation, % at 20 µM | 330,000 tested, 0.17% active;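 active = activation at or above 40% of the spot to cytoplasm intensity ratio, with at least 20 cells analyzed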;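 also: 0% = DMSO without peptide and 100% = 100 nM NTR1 peptide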
GRK2 aptamer HTS – blocks RNA aptamer binding to human GRK2; P25098; bead flow cytometry, FAM-aptamer displacement from GRK2; inhibition of aptamer binding, % at 10 µM; 330,000 tested, 0.59% active; AID 488847;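 active = inhibition of aptamer binding above 40%, roughly 3 SD of noise, on plates passing a quality check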;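 also: median bead fluorescence of bound FAM aptamer so fluorescent compounds give negative values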
Target sequence (P25098 whole entry, looked up): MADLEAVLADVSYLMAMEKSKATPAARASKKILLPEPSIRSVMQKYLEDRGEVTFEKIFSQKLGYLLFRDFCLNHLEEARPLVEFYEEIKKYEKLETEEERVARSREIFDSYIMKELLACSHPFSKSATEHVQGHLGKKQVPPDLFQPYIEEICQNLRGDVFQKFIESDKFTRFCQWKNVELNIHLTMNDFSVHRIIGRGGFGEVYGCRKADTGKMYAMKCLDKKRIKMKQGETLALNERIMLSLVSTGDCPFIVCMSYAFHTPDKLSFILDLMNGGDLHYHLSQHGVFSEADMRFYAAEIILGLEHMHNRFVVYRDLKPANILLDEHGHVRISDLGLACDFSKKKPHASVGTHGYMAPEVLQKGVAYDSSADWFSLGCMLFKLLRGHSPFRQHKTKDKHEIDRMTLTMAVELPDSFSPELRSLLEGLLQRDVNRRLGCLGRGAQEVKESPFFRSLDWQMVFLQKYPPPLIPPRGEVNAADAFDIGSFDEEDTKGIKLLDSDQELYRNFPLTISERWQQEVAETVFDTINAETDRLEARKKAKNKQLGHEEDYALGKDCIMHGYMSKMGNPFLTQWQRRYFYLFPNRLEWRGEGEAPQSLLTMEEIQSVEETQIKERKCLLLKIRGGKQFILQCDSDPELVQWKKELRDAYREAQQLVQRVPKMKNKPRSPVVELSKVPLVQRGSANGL
Lipid droplet – modulators of hepatic lipid droplet formation | 240,000 tested, 0.4% active | AML12 mouse hepatocytes, oleate lipid droplets, BODIPY imaging | inhibition, % at 6.5 µM;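 active = lipid droplet intensity inhibited by at least 50%, with more than 500 cells counted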
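Assay system: AML12 mouse liver cells | Compound: 6.5 µM single-point dosing | Schedule: Overnight exposure | Technique: Fluorescence imaging, 20x objective, two fields per well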
Arr-AP2 CP1 – blocks beta-arrestin peptide binding to human AP2. GST-AP2 beads, FITC arrestin peptide binding, flow cytometry; GST-fused beta2-adaptin appendage, R879A mutant. inhibition, % at 10 µM. 1,300 tested, 2% active. AID 504908. shares compounds with Arr AP2 block;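 active = inhibition above a set limit, roughly 3 SD of non-fluorescent compound noise, cut at about 38% in these data; inactive = inhibition at or below that limit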;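 also: loss of bead fluorescence from 50 nM FITC arrestin peptide bound to appendage; 0% = negative control wells and 100% = excess unlabelled arrestin peptide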
GST GSH counter – counter-screen for beta-arrestin AP2 inhibitors: GST-GSH bead binding; 1,300 tested, 2% active; AID 588338; shares compounds with Arr AP2 block; inhibition, % at 10 µM; GST-fluorescein binding to GSH beads, fluorescence;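 active = inhibition above 50%, about 3 SD of the inhibition seen with non-fluorescent compounds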;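 also: fluorescein maleimide labelled GST captured on 4 micron glutathione beads; higher means more loss of bead fluorescence from quenching or blocked binding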
Starred values were filed as active, the others as inactive; . = not tested or not shown. Shown are actives, neighbours in structure and some others; about 2% of the full set was active somewhere.

SMILES | H9c2 TAG inh | B2AR ag | Arr AP2 block | NTR1 agonist | GRK2 aptamer HTS | Lipid droplet | Arr-AP2 CP1 | GST GSH counter
O=C(CCNC(=O)C1CCN(S(=O)(=O)c2ccccc2)CC1)NCc1ccc(Cl)c(Cl)c1 | . | -3.2 | 2.0 | 1.6 | 3.0 | 3.7 | . | .
Cc1cccc(NS(=O)(=O)c2cccc(C(=O)NCC3(N4CCCCC4)CCCCC3)c2)c1 | 6.2 | 0.8 | -10.4 | 0.7 | 1.0 | . | -5.1 | -3.4
COc1ccc(NC(=O)c2ccc3nc[nH]c3c2)cc1 | . | 6.6 | 60.4* | 0.9 | 2.0 | -3.3 | 13.7 | 0.5
CCOC(=O)c1c(NC(C)=O)sc2c(OC)c(Br)ccc12 | . | 6.7 | 7.5 | -0.2 | 4.0 | -7.6 | . | .
COc1cc(NC(=O)c2cc(-c3ccccc3)nc3c2cnn3C(C)C)cc(OC)c1OC | 31.1 | 14.3 | -5.9 | 11.7 | 0.0 | . | . | .
O=C(NCc1ccc(F)cc1)c1cc(C2CCCCN2S(=O)(=O)c2ccccc2)on1 (configuration not stated) | 1.5 | . | . | . | . | . | . | .
COc1ccc(NC(=O)CSc2nnc(Cc3ccc(C)cc3)c(=O)n2N)cc1OC | 37.3 | -5.2 | -1.6 | -0.8 | 0.0 | . | . | .
C[C@H](NC(=O)c1ncn2c1c(=O)[nH]c1ccc(Br)cc12)c1ccccc1 | 8.9 | . | . | . | . | . | . | .
Cc1ccc(CN2C(=O)CCC2C(=O)NCCCN2CCCC(C)C2)cc1 (configuration not stated) | 20.0 | -4.1 | 1.7 | 1.1 | 0.0 | 14.4 | -11.2 | -8.5
Cc1c(OCc2ccccc2)cccc1OCc1ccccc1 | -58.9 | -1.8 | -0.4 | 4.5 | . | 3.7 | . | .
CN(C)/C=C/C(=O)c1ccc(Br)s1 | -4.1 | 10.7 | . | 1.5 | 0.0 | 9.9 | . | .
O=C(CN1C(=O)COc2ccccc21)NCCCN1CCCC1 | . | 6.4 | 63.8* | 0.2 | 4.0 | -0.8 | -2.2 | -6.5
COc1cc(C(=O)NC2CCCCC2)ccc1OCc1ccc(Cl)cc1Cl | 3.9 | 2.6 | 106.0* | 0.4 | 0.0 | -6.4 | -8.1 | -2.3
CCOc1ccc(NS(=O)(=O)c2cccc(C(=O)NCC3(N(C)C)CCCCC3)c2)cc1 | 18.1 | 7.6 | -4.7 | 0.1 | . | . | 5.3 | -12.3
Cc1oc(-c2ccc(Cl)cc2)nc1CN1CCCC(C(=O)NCCCN2CCOCC2)C1 (configuration not stated) | 5.4 | 8.3 | 23.3 | -0.5 | 0.0 | . | . | .
CN(CC(=O)NCCCN1CCOCC1)S(=O)(=O)c1cc(Cl)ccc1Cl | 5.7 | -14.3 | 63.7* | 0.0 | 0.0 | 2.5 | 9.3 | -2.2
O=C(CCC(=O)c1ccc(F)cc1)Nc1cccc(C(F)(F)F)c1 | . | -1.5 | 2.8 | -1.4 | 0.0 | 20.6 | . | .
Cc1ccc(C)c(OCCC(=O)NCCc2ccc(Cl)cc2)c1 | -9.9 | -3.6 | 44.0 | 0.9 | 2.0 | -3.0 | . | .
CCOc1ccc(C2/C(=C(\O)c3ccc4c(c3)OCCO4)C(=O)C(=O)N2Cc2cccnc2)cc1OCC (configuration not stated) | . | 4.6 | -2.1 | 0.1 | 3.0 | -16.3 | . | .
COc1cc(C(=O)O)nc2ccccc12 | -6.9 | 13.4 | 56.4* | -0.3 | 0.0 | . | -10.3 | -2.2
CCc1ccc(NC(=O)Nc2cnccn2)cc1 | . | -13.0 | -1.8 | -1.9 | 3.0 | 4.6 | 6.2 | -0.4
CCOc1ccc(C(CC(=O)O)NC(=O)c2sc3ccccc3c2Cl)cc1 (configuration not stated) | 6.7 | 14.5 | 104.2* | 1.3 | 11.0 | -40.7 | -4.5 | -4.4
Cc1nnc(NC(=O)CN2CCN(Cc3ccc(F)cc3Cl)CC2)s1 | . | -1.8 | 3.5 | 0.1 | 2.0 | -2.6 | . | .
O=c1[nH]c(CO)nc2c1oc1ccccc12 | 2.6 | 10.1 | 72.5* | -0.1 | 0.0 | 17.8 | -9.0 | 8.7
COc1cccc(-n2nc3c(=S)[nH]nc(C)c3c2C)c1 | 16.8 | -0.5 | 85.1* | -0.4 | 0.0 | . | 16.6 | -3.5
SMILES | H9c2 TAG inh | B2AR ag | Arr AP2 block | NTR1 agonist | GRK2 aptamer HTS | Lipid droplet | Arr-AP2 CP1 | GST GSH counter
CC(C)Cn1c(N)c(C(=O)COC(=O)c2ccc(O)cc2)c(=O)n(C)c1=O | -11.0 | -0.5 | -7.5 | 1.9 | 0.0 | -5.1 | -8.3 | -12.0
Cc1cc(NC(=O)c2ccccc2F)cc(C)c1OCC(=O)N1CCOCC1 | -0.6 | 0.4 | -10.7 | 0.2 | 1.0 | 1.2 | . | .
COC(=O)c1ccccc1N/C=C1\CCc2c(c(C)nn2-c2ccccn2)C1=O | -1.3 | 2.1 | 55.6* | 7.5 | 0.0 | . | 55.4* | 15.3
COc1cccc(CNC(=O)c2ccncc2)c1 | -1.1 | -3.6 | 68.5* | 1.2 | 0.0 | 2.4 | -4.9 | -1.6
Cc1ccc(NC(=O)Cn2ccc(=O)[nH]c2=O)cc1 | . | 3.4 | -4.0 | 0.3 | 0.0 | -2.6 | . | .
CCOC(=O)C1=C(COC(=O)COc2ccc(OCC)cc2)NC(=O)NC1C (configuration not stated) | 4.9 | -4.5 | 15.6 | -1.4 | 2.0 | . | -7.7 | -7.3
CCOC(=O)c1ccccc1NC(=O)c1nc2nccc(C)n2n1 | 10.6 | -4.5 | 98.5* | 0.4 | 0.0 | -7.8 | -16.4 | 1.3
Cc1cccc(NC2=C/C(=N/S(=O)(=O)c3cccs3)c3ccccc3C2=O)c1 | 90.5 | 20.9 | . | . | 0.0 | 7.8 | . | .
Cc1oc(-c2ccccc2)cc1C(=O)Nc1ccccc1 | -2.8 | 5.3 | 21.2 | -1.2 | 0.0 | -1.1 | . | .
Cc1ccc(S(=O)(=O)N2CCC[C@H]2C(=O)OCc2cc(=O)oc3cc(C)ccc23)cc1 | -10.4 | -1.3 | 3.0 | 5.3 | 1.0 | . | . | .
O=C(CSc1cccc[n+]1[O-])NC(=O)c1ccc(OC(F)F)cc1 | 3.8 | -2.8 | 54.3* | 0.9 | 0.0 | -6.4 | -9.4 | -2.1
CCOc1cc(C(=O)Nc2cc3c(cc2N2CCOCC2)n(C)c(=O)n3C)cc(OCC)c1OCC | . | 10.2 | -6.7 | -0.5 | 0.0 | -2.3 | -3.6 | -6.7
Cc1cccc(NC(=O)c2cccc(S(=O)(=O)Nc3ccccc3C(=O)O)c2)c1 | . | -2.9 | 57.6* | -1.4 | 0.0 | 10.5 | -7.9 | -7.3
Cc1ccc(C)c(CC(=O)N2CCCC(c3cc(C(=O)NCc4cccnc4)no3)C2)c1 (configuration not stated) | -25.8 | . | . | . | . | . | . | .
Cc1cnc(C(=O)OCC(=O)c2ccccc2)cn1 | -5.5 | -13.6 | 8.1 | 1.3 | 1.0 | . | . | .
CCc1ccc(C(CNC(=O)c2ccc3c(=O)n(-c4ccccc4F)c(=S)[nH]c3c2)N(C)C)cc1 (configuration not stated) | 20.4 | -18.3 | 58.2* | 1.8 | 0.0 | -7.2 | -14.6 | 0.5
Cc1ccc(-n2c(SCC(=O)N/N=C/c3ccccc3C(=O)O)nnc2-c2ccccc2)cc1 | 0.7 | 0.0 | -3.3 | 0.7 | 0.0 | 4.0 | . | .
